One block for each compound: values may come before it. Activity calls are given as the source filed them. The calls are words filed in the database; no cut-off is given here.
Key:
[1] = molecular target: C-X-C chemokine receptor type 4 (Homo sapiens) (UniProt P61073); assay: (§1) Competitive inhibition of biotinylated TN14003 binding to CXCR4 in human MDA-MB-231 cells preincubated for 10 mins followed by biotinylated-TN14003 addition measured after 30 mins by streptavidin-rhodamine staining based fluorescence microscopic analysis; assay type: cell-based
Procedure, shortened: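 MDA-MB-231 cells, 2 × 10⁴ per well, seeded two days ahead. Compound (1, 10, 100 or 1000 nM) added for 10 min at room temperature, then fixed in ice-cold 4% paraformaldehyde and rehydrated in PBS. Biotinylated TN14003 0.05 μg/mL for 30 min at RT, PBS washes, streptavidin-rhodamine (1:150) 30 min at RT. Read by fluorescence microscopy. EC = lowest concentration reducing rhodamine staining versus control.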

[2] = molecular target: C-X-C chemokine receptor type 4 (Homo sapiens) (UniProt P61073); assay: Inhibition of CXCR4-mediated chemotaxis in human MDA-MB-231 cells assessed as reduction in CXCL12alpha-induced cell invasion at 100 nM incubated for 22 hrs by hematoxylin/eosin dye-based matrigel assay relative to control
Procedure, shortened: (§2)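 Matrigel invasion chamber with MDA-MB-231 cells. Compound (100 nM) added to cells before seeding in the top chamber; CXCL12α 200 ng/mL in the bottom chamber as chemoattractant, serum-free medium. Incubated 22 h. Non-invading cells swabbed off; invaded cells fixed in methanol and H&E stained, then counted. Inhibition relative to untreated invasion.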

[3] = molecular target: C-X-C chemokine receptor type 4 (Homo sapiens) (UniProt P61073); assay: as §1, with “Potency index, Ratio of EC for AMD3100 to EC for test compound for” for “Competitive”; assay type: cell-based
[4] = test system: Mus musculus; assay: Antiinflammatory activity in C57BL/6J mouse assessed as inhibition of carrageenan-induced paw edema at 10 mg/kg, ip daily dosed 30 mins after carrageenan challenge and measured 74 hrs carrageenan challenge and 2 hrs post last dose by caliper method relative to control; assay type: functional
Procedure, shortened: (§3)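 Female C57BL/6J mice, five per group; 50 μL λ-carrageenan (1% w/v in saline) injected subcutaneously into one hind paw, 50 μL saline into the other as non-inflamed control. Vehicle-only i.p. controls. Sacrifice 74 h after challenge and 2 h after last dose. Paw thickness measured palm to back with caliper. Edema = injected minus contralateral paw. Suppression % = treated versus control group.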

[5] = test system: Mus musculus; assay: Antiinflammatory activity against carrageenan-induced paw oedema in C57BL/6J mouse assessed as hind paw thickness at 10 mg/kg, ip daily dosed 30 mins after carrageenan challenge and measured 74 hrs carrageenan challenge and 2 hrs post last dose by caliper method (reference value: 3.05 millimeter); assay type: functional; procedure, shortened: as §3
[6] = test system: MDA-MB-231; assay: Cytotoxicity against human MDA-MB-231 cells at 100 uM incubated for 24 hrs by CellTiter-96AQ based MTT assay; assay type: cell-based; conditions: mda-mb-231, 24 h
Procedure, shortened: (§4)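 Cells seeded at 3000 per well and grown 24 h at 37 °C in CO₂. Treated with compound for 24 h at 37 °C, top concentration 100 μM. CellTiter 96AQ reagent added for 2 h more, then absorbance read at 490 nm.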

[7] = test system: Mus musculus; assay: Antiinflammatory activity in C57BL/6J mouse assessed as reduction of carrageenan-induced inflammation and tissue damage in paw by measuring edema volume and thickness at 10 mg/kg, ip daily dosed 30 mins after carrageenan challenge and measured 74 hrs carrageenan challenge and 2 hrs post last dose by H and E staining based histopathological analysis; assay type: functional, organism-based
[8] = test system: SK-BR-3; assay: Cytotoxicity against human SKBR3 cells at 100 uM incubated for 24 hrs by CellTiter-96AQ based MTT assay; assay type: cell-based; conditions: sk-br-3, 24 h; procedure, shortened: as §4
[9] = Tmax in Sprague-Dawley rat at 10 mg/kg, ig measured for 5 min to 6 hrs by LC/MS/MS analysis; assay type: ADME, organism-based; conditions: in vivo, po
Procedure, shortened: (§5)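 Two male SD rats given 10 mg/kg intragastrically in 10% DMSO/90% PBS. Blood drawn at 5, 15, 30 min and 1, 2, 4, 6 h, centrifuged 4000 rpm for 5 min at 4 °C. Protein precipitation, then LC/MS/MS in SRM mode with internal standard. Parameters from noncompartmental analysis of plasma concentration-time data.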

[10] = test system: Mus musculus; assay: Antiinflammatory activity against carrageenan-induced paw oedema in C57BL/6J mouse assessed as paw swollen thickness at 10 mg/kg, ip daily dosed 30 mins after carrageenan challenge and measured 74 hrs carrageenan challenge and 2 hrs post last dose by caliper method (reference value: 0.68 millimeter); assay type: functional; procedure, shortened: as §3
[11] = test system: MCF-10A; assay: Cytotoxicity against human MCF10A cells at 100 uM incubated for 24 hrs by CellTiter-96AQ based MTT assay; assay type: cell-based; procedure, shortened: as §4
[12] = test system: Mus musculus; assay: Antiinflammatory activity in C57BL/6J mouse assessed as reduction in carrageenan-induced accumulation of inflammatory cells in paw tissue at 10 mg/kg, ip daily dosed 30 mins after carrageenan challenge and measured 74 hrs carrageenan challenge and 2 hrs post last dose by H and E staining based histopathological analysis; assay type: functional, organism-based
[13] = Half life in Sprague-Dawley rat at 10 mg/kg, ig measured for 5 min to 6 hrs by LC/MS/MS analysis; assay type: ADME, organism-based; conditions: in vivo, po; procedure, shortened: as §5
[14] = molecular target: C-X-C chemokine receptor type 4 (Homo sapiens) (UniProt P61073); assay: Inhibition of CXCR4-mediated chemotaxis in human MDA-MB-231 cells assessed as reduction in CXCL12alpha-induced cell invasion incubated for 22 hrs by hematoxylin/eosin dye-based matrigel assay relative to control; conditions: concentration not given here; procedure, shortened: as §2

Chain of C-X-C chemokine receptor type 4 (Homo sapiens) (P61073 whole entry): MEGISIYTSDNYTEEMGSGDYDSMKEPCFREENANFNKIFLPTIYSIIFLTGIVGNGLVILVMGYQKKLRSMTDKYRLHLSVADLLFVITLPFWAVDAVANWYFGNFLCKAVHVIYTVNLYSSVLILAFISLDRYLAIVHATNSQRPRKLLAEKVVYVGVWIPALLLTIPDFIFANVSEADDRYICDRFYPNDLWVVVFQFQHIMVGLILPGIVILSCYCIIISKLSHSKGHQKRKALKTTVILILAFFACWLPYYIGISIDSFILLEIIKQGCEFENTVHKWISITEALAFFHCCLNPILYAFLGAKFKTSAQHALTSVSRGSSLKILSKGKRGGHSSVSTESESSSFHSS

SMILES: O=C(NCc1ccc(CNS(=O)(=O)c2ccc(F)c(F)c2)cc1)c1ccc(F)cc1
- EC [1]: 10 nM

SMILES: O=C(NCc1ccc(CNS(=O)(=O)c2ccc(CN3CCOCC3)cc2)cc1)c1ccc(F)cc1
- inhibition [2]: 82%
- Ratio [3]: 100
- EC [1]: 10 nM
- inhibition in vivo at 10 mg/kg [4]: 20%

SMILES: O=C(NCc1ccc(CNS(=O)(=O)c2cccc(C(F)(F)F)c2)cc1)c1ccc(F)cc1
- inhibition [2]: 93%
- EC [1]: 100 nM
- inhibition in vivo at 10 mg/kg [4]: 20%

SMILES: Cc1ccc(S(=O)(=O)NCc2ccc(CNC(=O)c3ccc(F)nc3)cc2)cc1
- EC [1]: > 1000 nM

SMILES: Cc1ccccc1S(=O)(=O)NCc1ccc(CNC(=O)c2ccc(F)cc2)cc1
- EC [1]: 100 nM

SMILES: O=C(NCc1ccc(CNS(=O)(=O)c2cccc(F)c2)cc1)c1ccc(F)cc1
- EC [1]: 1000 nM

SMILES: O=C(NCc1ccc(CNS(=O)(=O)c2cccnc2)cc1)c1ccc(F)cc1
- EC [1]: 1000 nM

SMILES: O=C(NCc1ccc(CNS(=O)(=O)c2cccc3ccccc23)cc1)c1ccc(F)cc1
- EC [1]: 1000 nM

SMILES: O=C(NCc1ccc(CNS(=O)(=O)c2ccccc2Cl)cc1)c1ccc(F)cc1
- EC [1]: 1000 nM

SMILES: O=C(NCc1ccc(CNS(=O)(=O)c2ccc(F)cc2)cc1)c1ccc(F)cc1
- EC [1]: 1 nM

SMILES: O=C(NCc1ccc(CNS(=O)(=O)c2ccc(-c3ccc(F)cc3)cc2)cc1)c1ccc(F)cc1
- EC [1]: 100 nM

SMILES: Cc1ccc(S(=O)(=O)NCc2ccc(CNC(=O)c3ccc(F)cc3)cc2)cc1
- inhibition [14]: 65%
- inhibition in vivo at 10 mg/kg [4]: 30%

SMILES: Cc1ccc(S(=O)(=O)NCc2ccc(CNC(=O)c3ccc(F)cn3)cc2)cc1
- EC [1]: 1000 nM

SMILES: O=C(NCc1ccc(CNS(=O)(=O)c2cccc(Cl)c2)cc1)c1ccc(F)cc1
- inhibition [2]: 95%
- EC [1]: 1 nM
- inhibition in vivo at 10 mg/kg [4]: 20%

The next lines start with results.

- Ratio [3]: 1000
- EC [1]: 1 nM
SMILES: CCN(CC)Cc1ccc(S(=O)(=O)NCc2ccc(CNC(=O)c3ccc(F)cc3)cc2)cc1

- EC [1]: 100 nM
SMILES: O=C(NCc1ccc(CNS(=O)(=O)c2ccc(Cl)cc2)cc1)c1ccc(F)cc1

- Ratio [3]: 1000
- EC [1]: 1 nM
SMILES: O=C(NCc1ccc(CNS(=O)(=O)c2ccc(CN3CCCC3)cc2)cc1)c1ccc(F)cc1
- inhibition [2]: 92%
- inhibition in vivo at 10 mg/kg [4]: 20%

- Tmax [9]: 0.25 h
- EC [1]: 10 nM
- t1/2 [13]: 4.77 h
SMILES: O=C(NCc1ccc(CNS(=O)(=O)c2ccc3c(c2)CCO3)cc1)c1ccc(F)cc1
- Activity [5]: 2.64 mm
- Activity [6]: Non-Toxic
- inhibition [7]: Active
- Activity [8]: Non-Toxic
- inhibition [2]: 83%
- Activity [10]: 0.21 mm
- Activity [11]: Non-Toxic
- inhibition [12]: Active
- inhibition in vivo at 10 mg/kg [4]: 43%

- EC [1]: 10 nM
SMILES: O=C(NCc1ccc(CNS(=O)(=O)c2ccccc2F)cc1)c1ccc(F)cc1

- EC [1]: 1 nM
SMILES: Cc1cccc(S(=O)(=O)NCc2ccc(CNC(=O)c3ccc(F)cc3)cc2)c1

- EC [1]: 1000 nM
SMILES: O=C(NCc1ccc(CNS(=O)(=O)c2ccc([N+](=O)[O-])cc2)cc1)c1ccc(F)cc1

From ChEMBL document CHEMBL4346702, “Development of CXCR4 modulators based on the lead compound RB-108” (Eur J Med Chem, 2019)
